The list is not random: actives were taken first. Their share in the collection is about 3.7%.
KCNK9 inh = KCNK9 potassium channel inhibitors, primary screen, HEK293 cells, thallium flux; B-score at 10 µM; FluxOR thallium flux fluorescence; hits give low values; 1.2% of 310,000 active; AID 488922, 2010; Potassium channel subfamily K member 9 (Homo sapiens), Q9NPC2;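 active = ratio B-score over 3 SD below the library mean, with starting fluorescence within 5 SD of its mean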;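 also: negative B-score means less thallium flux so channel inhibition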
Kir21 block = inhibitors of mouse Kir2.1 inward-rectifier potassium channel; B-score at 10 µM; 0.85% of 310,000 active; Inward rectifier potassium channel 2 (Mus musculus), P35561; HEK293-Kir2.1, FluxOR thallium flux fluorescence; hits give low values;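 active = fluorescence ratio B-score at or below minus 3 SD of library scores, with starting-brightness B-score within 2 SD, cut at about -4.2 in these data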;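 also: channel flux triggered by added potassium and thallium sulfate stimulus; B-score of peak minus minimum fluorescence over baseline after thallium stimulus; more negative B-score means stronger Kir2.1 block with less thallium influx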
hERG rescue = hERG rescue from dofetilide block, primary screen, cell-based, CHO-hERG, FluxOR thallium flux, dofetilide IC70; 0.51% of 310,000 active; activation (rescue from dofetilide block), less the hit threshold, % at 10 µM; AID 1511, 2009; dofetilide IC70 present;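 active = activation above the mean of controls blocked by dofetilide plus 5 SD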;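 also: thallium influx through hERG after potassium depolarization seen as dye fluorescence rise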
KCNK3 block = human KCNK3 channel inhibitors, primary screen, CHO cells, FluxOR thallium flux, B-score; Potassium channel subfamily K member 3 (Homo sapiens), O14649; FluxOR fluorescence; hits give low values; B-score at 10 µM; 0.84% of 340,000 active;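 active = B-score under library mean minus 4 SD, starting fluorescence ratio at most library mean plus 5 SD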;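 also: more negative B-score means stronger inhibition of thallium flux through KCNK3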
KCNQ1 inh = inhibitors of human KCNQ1 channel, primary screen, cell-based, thallium flux, high-throughput | 1.3% of 310,000 active | B-score at 10 µM | CHO-K1 KCNQ1, FluxOR thallium flux fluorescence; hits give high values | AID 2642, 2010;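 active = compounds whose thallium flux B-score, printed positive for inhibition, exceeds three library SD while starting fluorescence stays within three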;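 also: channel opened by potassium depolarization with thallium stimulus after 20 min compound exposure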
Target sequence (P51787 whole entry, looked up): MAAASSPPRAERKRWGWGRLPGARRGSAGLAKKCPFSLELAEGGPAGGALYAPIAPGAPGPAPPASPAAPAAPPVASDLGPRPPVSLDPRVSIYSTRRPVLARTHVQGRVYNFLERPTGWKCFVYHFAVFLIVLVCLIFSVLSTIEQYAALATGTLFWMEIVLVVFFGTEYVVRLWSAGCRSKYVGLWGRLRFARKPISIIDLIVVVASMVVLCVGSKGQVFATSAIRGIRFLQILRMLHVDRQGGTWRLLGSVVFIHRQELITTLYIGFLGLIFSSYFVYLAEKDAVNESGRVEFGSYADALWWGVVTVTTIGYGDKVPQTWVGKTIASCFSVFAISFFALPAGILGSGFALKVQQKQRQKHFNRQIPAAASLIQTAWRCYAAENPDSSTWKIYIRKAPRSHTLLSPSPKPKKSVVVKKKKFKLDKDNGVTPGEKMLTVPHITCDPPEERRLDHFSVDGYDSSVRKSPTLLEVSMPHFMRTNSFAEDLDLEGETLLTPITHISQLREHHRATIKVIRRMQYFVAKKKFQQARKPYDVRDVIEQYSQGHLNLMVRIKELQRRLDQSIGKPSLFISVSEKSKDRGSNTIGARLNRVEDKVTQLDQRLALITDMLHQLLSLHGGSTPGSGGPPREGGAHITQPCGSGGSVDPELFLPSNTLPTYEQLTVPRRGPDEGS
KCNQ1 act = potentiators or activators of KCNQ1 channel, primary screen, cell-based, thallium flux, high-throughput; CHO-K1 KCNQ1, thallium flux FluxOR fluorescence; hits give high values; 0.35% of 310,000 active; Potassium voltage-gated channel subfamily KQT member 1 (Homo sapiens), P51787; B-score at 10 µM;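 active = fluorescence ratio B-score, a plate-corrected score, at least three library SD, with initial intensity B-score within 5 SD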
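Assay system: stable KCNQ1 CHO-K1 line; medium: assay buffer, equal DMSO in all wells; timing: 90 min dye loading and 20 min compound exposure, both at room temperature; technique: kinetic FluxOR thallium fluorescence, 10-s 1-Hz baseline, 110-s post-stimulus read; read-out basis: B score of baseline-normalized fluorescence ratio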
KCNK9 block conf = KCNK9 potassium channel inhibitors, confirmation, HEK293 cells, thallium flux, duplicate; shares compounds with KCNK9 inh; FluxOR thallium flux fluorescence; inhibition, % at 10 µM; 43% of 4,900 active;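 active = thallium signal inhibited by more than 5 SD of the compound-free buffer control wells, on both duplicate plates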;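 also: 0% = assay buffer control wells without compound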
Kir2-1 spec = mouse Kir2.1 channel inhibition, confirmation, selectivity assay for KCNK9 modulator project, cell-based, HEK293, thallium flux | shares compounds with KCNK9 inh | Kir2.1 cells, FluxOR thallium flux fluorescence | inhibition, % at 10 µM | 4% of 4,900 active | AID 492993, 2010;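 active = thallium signal drop more than 5 SD beyond the mean of the no-compound control wells, seen in both duplicate plates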;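 also: signal is fluorescence rise after thallium addition divided by baseline fluorescence; plate controls were assay buffer only for no effect and full block by chlorpromazine control for full effect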
HEK293 Tl ctr = thallium flux in non-induced HEK293 cells, confirmation, counter-screen for KCNK9 inhibitor project, cell-based, second counter screen, non-induced KCNK9-HEK293 | shares compounds with KCNK9 inh | FluxOR thallium flux | inhibition, % at 10 µM | 40% of 4,900 active;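 active = thallium signal drop beyond 5 SD of the untreated control mean, on both duplicate plates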;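 also: plate controls were buffer only IC0 wells for no effect and SID17386958 at its maximal inhibitory level for full effect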
The depositor's hits bear a star; i = inactive; / = no result given.

SMILES | KCNK9 inh | Kir21 block | hERG rescue | KCNK3 block | KCNQ1 inh | KCNQ1 act | KCNK9 block conf | Kir2-1 spec | HEK293 Tl ctr
CC(C)(C)NC(=O)CC(c1ccccc1)c1ccccc1O (stereo not drawn) | i | 0.7 | -15 | i | i | i | / | / | /
CC(C)(C)NC(=O)CCN(/N=C/c1ccccc1F)C1=NS(=O)(=O)c2ccccc21 | i | -0.09 | -6 | i | i | i | / | / | /
Fc1ccc(C(c2nnnn2Cc2ccccc2)N2CCSCC2)cc1 (stereo not drawn) | i | -0.33 | -4 | i | i | i | / | / | /
CC(=O)N(CCC(Cc1ccccc1)c1ccc2c(c1)OCO2)Cc1ccccc1F (stereo not drawn) | -16* | -0.62 | -6 | i | 6* | i | 28%* | i | i
CC1=NN(c2ccccc2)C(=O)/C1=C\c1ccc(Oc2ccc([N+](=O)[O-])cc2[N+](=O)[O-])cc1 | i | 1.8 | 0 | i | i | i | i | i | i
CCOC(=O)Nc1sc(C)nc1-c1ccccc1 | i | 1.1 | -4 | i | i | i | / | / | /
Cc1cccc2cc3c(N)c(C#N)sc3nc12 | i | -2.2 | -13 | i | i | i | / | / | /
O=C(CCC1CCCC1)Nc1cccn(Cc2ccccc2Br)c1=O | i | 0.33 | -9 | i | i | i | i | i | 26%*
Cc1cc(C2=NNC(=NC3CC3)SC2)c(C)n1-c1c(C)n(C)n(-c2ccccc2)c1=O | i | -0.8 | -12 | i | i | i | / | / | /
O=C(Nc1nnc(-c2ccccc2)o1)c1cc(Cl)sc1Cl | i | 0.57 | 4 | i | i | i | / | / | /
COc1cc(/C=N/O)ccc1OCc1ccc(Cl)cc1 | i | -0.47 | -6 | / | i | i | / | / | /
CN(c1ccc(OCc2ccc([N+](=O)[O-])cc2)cc1)S(=O)(=O)c1ccccc1 | -8.5* | -1.2 | -11 | i | i | i | i | i | 29%*
O=S(=O)(c1cccc2nsnc12)N1CCN(Cc2ccccc2)CC1 | i | -0.66 | -8 | i | i | i | i | i | i
COc1ccc(CCNC(=O)Cn2cccc2C(=O)c2ccccc2)cc1OC | i | 1.1 | -5 | i | i | i | / | / | /
O=C1[C@@H]2[C@@H]3C[C@@H]([C@H]4ON=C(c5ccc(Cl)cc5Cl)[C@@H]34)[C@@H]2C(=O)N1C1CCCCC1 | i | -1.5 | -8 | i | i | i | i | i | i
Cc1cccc(C(=O)Nc2sc(C(=O)N3CCCC3)c(C)c2C#N)c1 | i | 0.94 | -7 | i | i | i | / | / | /
O=S1(=O)CCN2N=C(C34CC5CC(CC(C5)C3)C4)SC2=N1 | i | 0.09 | -9 | i | i | i | / | / | /
CC(C)(C)n1nnnc1C(c1ccc(Cl)cc1)N(Cc1cccnc1)Cc1ccco1 (stereo not drawn) | -14* | -1.3 | -10 | -10* | 6* | i | 52%* | i | 39%*
O=C(CN1C(=O)S/C(=C\C=C\c2ccccc2)C1=O)Nc1ccccc1C(=O)O | i | 0.3 | -7 | i | i | i | i | i | i
Cc1ccccc1OCc1nc2ccccc2c(=O)n1/N=C/c1cn[nH]c1-c1ccccc1 | i | 0.03 | -13 | i | i | i | / | / | /
N#Cc1nc(COc2ccc(F)cc2)oc1N1CCCCC1 | i | -0.32 | -14 | i | i | i | i | i | i
Cc1ccc(-c2csc3ncnc(SCc4ccc(C(=O)O)cc4)c23)cc1 | i | 3 | 15* | i | i | 33* | i | i | i
CCOC(=O)CN1C(=O)Nc2ccc(Br)cc2C1c1ccccc1 (stereo not drawn) | i | -1.6 | -16 | i | i | i | / | / | /
CC(NC(=O)CCCCCCN1C(=O)c2ccccc2C1=O)c1ccc2c(c1)CCCC2 (stereo not drawn) | i | 0.43 | -4 | i | i | i | i | i | i
O=C(O)c1ccc(Cl)c(S(=O)(=O)N(Cc2ccccc2)c2ccc(Cl)cc2)c1 | i | 2.4 | -16 | i | i | i | i | i | i
SMILES | KCNK9 inh | Kir21 block | hERG rescue | KCNK3 block | KCNQ1 inh | KCNQ1 act | KCNK9 block conf | Kir2-1 spec | HEK293 Tl ctr
CN(C)S(=O)(=O)c1cccc(NC(=O)c2cc(=O)[nH]c(=O)[nH]2)c1 | i | 0.4 | -5 | i | i | i | / | / | /
O=S(=O)(c1c(F)cccc1F)C1CCN(S(=O)(=O)c2ccc3c(c2)OCCO3)CC1 | / | / | / | i | / | / | / | / | /
CC[C@H]1OC(=O)[C@H](C)[C@@H](O[C@H]2C[C@@](C)(OC)[C@@H](O)[C@H](C)O2)[C@H](C)[C@@H](O[C@@H]2O[C@H](C)C[C@H](N(C)C)[C@H]2O)[C@](C)(O)C[C@@H](C)C(=NOCOCCOC)[C@H](C)[C@@H](O)[C@]1(C)O | i | 0.6 | -7 | i | i | i | / | / | /
O=C(COc1ccc(Cl)cc1Cl)OCC(=O)N1CCCc2ccccc21 | i | 0.97 | -2 | i | i | i | / | / | /
CCOC(=O)c1c(C)c(C(=O)N2CCN(c3cccc(Cl)c3)CC2)c(C)n1C | i | 0.25 | -10 | i | i | i | i | i | i
CCOCCCNC(=S)NCCNc1nc2ccc(C)cc2cc1C#N | -8.3* | 0.64 | -8 | i | i | i | i | i | i
CC(NC(=O)CCCCCN1C(=O)c2ccccc2C1=O)c1ccc2c(c1)CCCC2 (stereo not drawn) | i | -0.88 | -4 | i | i | i | i | i | i
CCOc1ccc(NC(=O)CSc2nnc(C3CC3)n2C)cc1S(=O)(=O)N1CCCCC1 | / | / | / | i | / | / | / | / | /
Cc1ccc(-c2nn(C(C)(C)C)c3ncnc(NS(=O)(=O)c4ccc([N+](=O)[O-])cc4)c23)cc1 | i | 0.85 | -11 | i | i | i | i | i | i
COc1ccc(-c2nnc(SCC(=O)c3ccc(C)o3)o2)cc1 | i | 0.72 | -1 | i | i | i | / | / | /
COc1cc(CNCCSc2nnnn2C)cc(Br)c1OCc1ccccc1F | i | -0.09 | -14 | i | i | i | / | / | /

Screening results: PubChem BioAssay, Johns Hopkins Ion Channel Center
